Source: ChEMBL document CHEMBL1240461, “Regioselective synthesis and molecular modeling study of vasorelaxant active 7,9-dioxa-1,2-diaza-spiro[4.5]dec-2-ene-6,10-diones” (Eur J Med Chem, 2010)
pIC50: −log10 of the molar value.

System: Aorta
Test: Vasorelaxant activity in Wistar rat thoracic aortic ring assessed as inhibition of norepinephrine hydrochloride-induced contraction
Type: functional, tissue-based
Outline: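 Isolated thoracic aortic rings from male Wistar rats, stabilised at 2 g resting tension for 2 h. Controls used DMSO alone at matching concentrations. IC50 is the concentration giving 50% reduction of maximal norepinephrine contracture, from a best-fit line.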

Row | pIC50 | SMILES
1 | 3.23 | CC1(C)OC(=O)C2(C(=O)O1)C(c1ccc(Cl)cc1)C(c1ccccc1)=NN2c1ccccc1 (stereo unspecified)
2 | 3.35 | CC1(C)OC(=O)C2(C(=O)O1)C(c1ccc(Cl)cc1)C(c1ccccc1)=NN2c1cccc(Cl)c1 (stereo unspecified)
3 | 2.83 | CC1(C)OC(=O)C2(C(=O)O1)C(c1ccc(F)cc1)C(c1ccccc1)=NN2c1ccccc1 (stereo unspecified)
4 | 3.19 | CC1(C)OC(=O)C2(C(=O)O1)C(c1ccc(F)cc1)C(c1ccccc1)=NN2c1cccc(Cl)c1 (stereo unspecified)
5 | 3.30 | COc1ccc(C2C(c3ccccc3)=NN(c3ccccc3)C23C(=O)OC(C)(C)OC3=O)cc1 (stereo unspecified)
6 | 3.49 | COc1ccc(C2C(c3ccccc3)=NN(c3cccc(Cl)c3)C23C(=O)OC(C)(C)OC3=O)cc1 (stereo unspecified)
7 | 3.37 | CN(C)c1ccc(C2C(c3ccccc3)=NN(c3cccc(Cl)c3)C23C(=O)OC(C)(C)OC3=O)cc1 (stereo unspecified)
8 | 3.23 | CC1(C)OC(=O)C2(C(=O)O1)C(c1cccs1)C(c1ccccc1)=NN2c1ccccc1 (stereo unspecified)
9 | 3.49 | CC1(C)OC(=O)C2(C(=O)O1)C(c1cccs1)C(c1ccccc1)=NN2c1cccc(Cl)c1 (stereo unspecified)
10 | 3.14 | Cc1ccc(C2C(c3ccccc3)=NN(c3ccccc3)C23C(=O)OC(C)(C)OC3=O)o1 (stereo unspecified)
11 | 3.14 | Cc1ccc(C2C(c3ccccc3)=NN(c3cccc(Cl)c3)C23C(=O)OC(C)(C)OC3=O)o1 (stereo unspecified)
